Columns and labels:
[1] = Tested for the velocity of 2.8 mM compound relative to that of 2.8 mM MgATP in the assay
Summary of the method: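 E. coli TK substrate test. 0.5 h after adding inhibitor, the mixture was diluted to 2.8 mM derivative in thymidine assay medium without ATP and with 1.42 mM MnCl2. Incubated 15 min at 37 °C, in the linear range. [14C]TMP formed was compared with that from 2.8 mM ATP under the same conditions.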

[2] = target: T1, Hexokinase-2 (Rattus norvegicus) (UniProt P27881); test: Time dependent inhibition of hexokinase 2 activity after 6 h, at 5 mM compound
T1 sequence (whole entry): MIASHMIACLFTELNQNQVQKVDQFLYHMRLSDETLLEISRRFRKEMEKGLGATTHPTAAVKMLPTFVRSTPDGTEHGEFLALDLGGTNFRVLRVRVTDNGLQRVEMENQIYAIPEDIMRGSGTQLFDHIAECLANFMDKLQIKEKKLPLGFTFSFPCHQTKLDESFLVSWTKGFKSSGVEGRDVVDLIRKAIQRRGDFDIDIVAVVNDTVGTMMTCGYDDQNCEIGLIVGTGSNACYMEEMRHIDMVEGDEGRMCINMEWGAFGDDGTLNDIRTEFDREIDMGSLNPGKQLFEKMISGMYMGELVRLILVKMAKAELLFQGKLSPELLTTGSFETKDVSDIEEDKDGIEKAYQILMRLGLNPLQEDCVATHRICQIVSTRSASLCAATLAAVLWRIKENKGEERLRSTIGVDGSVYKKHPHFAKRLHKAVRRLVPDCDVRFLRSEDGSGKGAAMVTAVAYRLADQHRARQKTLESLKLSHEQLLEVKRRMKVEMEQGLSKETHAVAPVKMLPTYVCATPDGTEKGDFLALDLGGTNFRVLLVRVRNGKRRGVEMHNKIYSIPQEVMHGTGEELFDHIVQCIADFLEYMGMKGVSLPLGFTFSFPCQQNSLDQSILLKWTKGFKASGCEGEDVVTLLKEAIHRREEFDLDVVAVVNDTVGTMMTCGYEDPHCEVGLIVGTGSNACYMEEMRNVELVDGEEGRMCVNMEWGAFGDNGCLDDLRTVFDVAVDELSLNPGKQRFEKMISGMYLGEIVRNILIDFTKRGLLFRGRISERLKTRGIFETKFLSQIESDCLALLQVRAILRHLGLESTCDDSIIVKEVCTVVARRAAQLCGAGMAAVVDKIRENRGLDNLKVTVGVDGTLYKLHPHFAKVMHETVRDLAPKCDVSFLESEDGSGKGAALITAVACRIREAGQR

[3] = target: T2, Hexokinase-3 (Rattus norvegicus) (UniProt P27926); test: Time dependent inhibition of Hexokinase type III activity after 6 h, at 22 degrees celsius, at 5 mM
T2 sequence (whole entry): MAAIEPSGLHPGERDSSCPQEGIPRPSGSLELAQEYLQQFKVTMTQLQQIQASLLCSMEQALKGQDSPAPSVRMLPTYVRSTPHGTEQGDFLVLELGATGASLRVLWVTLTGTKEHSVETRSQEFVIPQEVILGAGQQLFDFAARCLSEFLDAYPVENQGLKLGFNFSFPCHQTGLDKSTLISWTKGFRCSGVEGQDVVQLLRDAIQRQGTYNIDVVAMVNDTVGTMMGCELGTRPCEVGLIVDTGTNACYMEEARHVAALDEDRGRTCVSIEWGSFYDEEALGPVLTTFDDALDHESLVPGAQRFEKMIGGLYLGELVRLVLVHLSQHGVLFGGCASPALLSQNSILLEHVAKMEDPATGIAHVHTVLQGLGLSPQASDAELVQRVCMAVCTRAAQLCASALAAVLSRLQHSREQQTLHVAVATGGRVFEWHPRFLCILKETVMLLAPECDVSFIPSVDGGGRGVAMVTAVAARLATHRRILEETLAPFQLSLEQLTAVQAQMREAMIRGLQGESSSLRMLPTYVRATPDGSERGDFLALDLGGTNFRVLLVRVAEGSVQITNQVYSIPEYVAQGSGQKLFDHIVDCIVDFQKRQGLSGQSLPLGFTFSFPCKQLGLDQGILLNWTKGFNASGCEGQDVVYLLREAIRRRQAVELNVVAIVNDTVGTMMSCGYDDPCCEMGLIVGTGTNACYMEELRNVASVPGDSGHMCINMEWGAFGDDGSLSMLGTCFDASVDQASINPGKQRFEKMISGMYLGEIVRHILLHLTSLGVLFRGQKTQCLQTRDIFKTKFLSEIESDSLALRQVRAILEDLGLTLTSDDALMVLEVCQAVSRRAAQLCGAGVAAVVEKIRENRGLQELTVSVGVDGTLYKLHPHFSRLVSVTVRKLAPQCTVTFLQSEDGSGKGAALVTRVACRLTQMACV

[4] = target: T3, Hexokinase-1 (Rattus norvegicus) (UniProt P05708); test: Time dependent inhibition of Hexokinase type I activity after 6 h, at 22 degrees celsius, at 5 mM compound
T3 sequence (whole entry): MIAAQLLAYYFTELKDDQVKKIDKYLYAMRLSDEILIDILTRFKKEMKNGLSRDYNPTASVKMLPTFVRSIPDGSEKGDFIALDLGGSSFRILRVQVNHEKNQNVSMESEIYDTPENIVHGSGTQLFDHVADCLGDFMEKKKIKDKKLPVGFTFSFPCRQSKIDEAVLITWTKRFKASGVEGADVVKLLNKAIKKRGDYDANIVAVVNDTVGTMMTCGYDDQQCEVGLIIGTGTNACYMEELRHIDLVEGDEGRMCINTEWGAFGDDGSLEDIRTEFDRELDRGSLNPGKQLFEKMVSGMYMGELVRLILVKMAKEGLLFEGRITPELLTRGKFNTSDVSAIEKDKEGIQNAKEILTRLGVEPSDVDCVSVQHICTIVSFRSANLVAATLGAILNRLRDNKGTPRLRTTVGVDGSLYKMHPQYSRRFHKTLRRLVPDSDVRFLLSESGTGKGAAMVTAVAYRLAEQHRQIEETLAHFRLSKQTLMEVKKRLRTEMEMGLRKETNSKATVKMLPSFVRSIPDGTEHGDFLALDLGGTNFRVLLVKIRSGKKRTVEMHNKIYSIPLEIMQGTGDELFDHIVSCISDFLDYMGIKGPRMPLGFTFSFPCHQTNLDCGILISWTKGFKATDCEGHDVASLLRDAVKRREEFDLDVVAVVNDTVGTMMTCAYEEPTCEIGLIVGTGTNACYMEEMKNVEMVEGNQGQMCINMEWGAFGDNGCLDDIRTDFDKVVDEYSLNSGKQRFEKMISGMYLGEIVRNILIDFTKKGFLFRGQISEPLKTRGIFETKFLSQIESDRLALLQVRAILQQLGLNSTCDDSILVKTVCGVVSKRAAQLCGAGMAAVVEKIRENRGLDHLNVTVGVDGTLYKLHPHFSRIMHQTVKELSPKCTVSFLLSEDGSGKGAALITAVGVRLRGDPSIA

[5] = target: Thymidine kinase (Escherichia coli) (UniProt P23331); test: Compound was tested for the initial inhibition of thymidine kinase by 1.4 mM compound in the presence of 5.7 mM ATP
Thymidine kinase (Escherichia coli), sequence (P23331 whole entry, looked up): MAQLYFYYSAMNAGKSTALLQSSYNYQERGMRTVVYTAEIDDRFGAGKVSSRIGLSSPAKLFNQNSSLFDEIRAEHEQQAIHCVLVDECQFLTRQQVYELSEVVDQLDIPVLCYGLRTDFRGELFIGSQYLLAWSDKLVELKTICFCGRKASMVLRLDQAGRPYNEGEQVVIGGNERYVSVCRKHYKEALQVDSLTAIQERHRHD

Saccharomyces cerevisiae [6] = test: Time dependent inhibition of hexokinase activity after 6 hr, at 22 degrees celsius, with 5 mM ATP derivative in yeast.
[7] = target: Thymidine kinase (Escherichia coli) (UniProt P23331); test: Compound was tested for the loss of thymidine kinase activity from Escherichia coli after 6 hr at 0 degrees C at 10 mM
[8] = target: T1, Hexokinase-2 (Rattus norvegicus); test: Substrate activity against Rat hexokinase II as 1:1 Mg complex at 5.0 mM
Summary of the method: (§1)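 Hexokinase activity read at 22 °C as A340 change, coupled to glucose-6-phosphate dehydrogenase, in 0.05 M Tris-HCl pH 7.6 with 6.6 mM MgCl2, 10 mM α-D-glucose and 0.93 mM NADP. Donor was 5.0 mM MgATP derivative (1:1 Mg complex) in place of ATP. Yeast HK was isoelectric-focused. Rat HK I and III came from electrofocused liver extract, HK II from dialysed muscle extract.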

[9] = target: T3, Hexokinase-1 (Rattus norvegicus); test: Substrate activity for rat hexokinase I as 1:1 Mg complex at 5.0 mM; summary of the method: as §1
[10] = target: T2, Hexokinase-3 (Rattus norvegicus); test: Substrate activity for rat hexokinase III as 1:1 Mg complex at 5.0 mM; summary of the method: as §1
Saccharomyces cerevisiae [11] = test: Substrate activity against yeast hexokinase as 1:1 Mg complexes at 5.0 mM; summary of the method: as §1
[12] = target: T2, Hexokinase-3 (Rattus norvegicus); test: Time dependent inhibition of Hexokinase type III activity after 6 hr, at 22 degrees celsius, at 5 mM compound
[13] = target: Thymidine kinase (Escherichia coli) (UniProt P23331); test: Compound was tested for the initial inhibition of thymidine kinase by 1.4 mM compound in the presence of 5.7 mM ATP in Escherichia coli
Saccharomyces cerevisiae [14] = test: Compound was tested for time dependent inhibition of hexokinase activity after 6 hr, at 22 degrees celsius, with 5 mM ATP derivative in yeast hexokinase
[15] = target: Thymidine kinase (Escherichia coli) (UniProt P23331); test: Compound was tested for the lose of thymidine kinase activity after 6 hr, at 0 degrees celsius, with 10 mM ATP derivative. values were expressed in percent
[16] = Substrate concentration for half maximal velocity was reported for yeast hexokinase
Summary of the method: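 Coupled glucose-6-phosphate dehydrogenase/NADP assay: A340 rate at 22 °C in 0.05 M Tris-HCl pH 7.6 with 6.6 mM MgCl2, 10 mM α-D-glucose and 0.93 mM NADP, nucleotide varied. KM was taken from linear double-reciprocal plots. Rat HK I and III came from electrofocused, dialysed liver extract, HK II from dialysed muscle extract, and yeast HK was isoelectric-focused.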

[17] = Compound was tested for substrate constants with yeast hexokinase. Maximal velocity Vmax was reported
Summary of the method: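 Hexokinase KM and Vmax taken from linear double-reciprocal plots of initial velocity vs. nucleotide level. Assays at 22 °C, coupled to glucose-6-phosphate dehydrogenase (A340), in 0.05 M Tris-HCl pH 7.6 with 6.6 mM MgCl2, 10 mM glucose and 0.93 mM NADP. Yeast HK was isoelectric-focused. Rat HK I and III came from liver, HK II from muscle (male Sprague-Dawley).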

Velocity [1]	inhibition [2]	inhibition [3]	inhibition [4]	inhibition [5]	inhibition (Saccharomyces cerevisiae [6])	inhibition [7]	Relative velocity [8]	Relative velocity [9]	Relative velocity [10]	Relative velocity (Saccharomyces cerevisiae [11])	inhibition [12]	inhibition [13]	inhibition (Saccharomyces cerevisiae [14])	inhibition [15]	Km [16]	Vmax [17]	Structure (SMILES)
> 34%	0%	0%	0%	5%	0%	51%											CN(CCCN(C)C(=O)CCCCNc1ncnc2c1ncn2[C@@H]1O[C@H](COP(=O)(O)OP(=O)(O)OP(=O)(O)O)[C@@H](O)[C@H]1O)C(=O)CCCCNC(=O)CI
14%	0%	0%	0%	12%	0%	0%											CN(CCCCN(C)C(=O)CCCNc1ncnc2c1ncn2[C@@H]1O[C@H](COP(=O)(O)OP(=O)(O)OP(=O)(O)O)[C@@H](O)[C@H]1O)C(=O)CCCNC(=O)CI
13%				26%	0%	0%	0.6	0.92	1.31	0.75	0%						O=C(CI)NCCCCCNc1ncnc2c1ncn2[C@@H]1O[C@H](COP(=O)(O)OP(=O)(O)OP(=O)(O)O)[C@@H](O)[C@H]1O
39%	0%	0%	0%	12%	0%	0%											O=C(CI)NCCCCC(=O)NCCCCCCNc1ncnc2c1ncn2[C@@H]1O[C@H](COP(=O)(O)OP(=O)(O)OP(=O)(O)O)[C@@H](O)[C@H]1O
34%	0%	0%	0%	9%	0%	0%											CN(CCCCN(C)C(=O)CCCCNc1ncnc2c1ncn2[C@@H]1O[C@H](COP(=O)(O)OP(=O)(O)OP(=O)(O)O)[C@@H](O)[C@H]1O)C(=O)CCCCNC(=O)CI
57%	0%		0%				0.85	1.66	2.06	0.94		16%	0%	0%			CN(CCCCCCN(C)c1ncnc2c1ncn2[C@@H]1O[C@H](COP(=O)(O)OP(=O)(O)OP(=O)(O)O)[C@@H](O)[C@H]1O)C(=O)CCCCCCNC(=O)CI
> 39%		0%	0%	13%	0%	74%	0.57	0.79	1.04	1.06							O=C(CI)NCCCCCC(=O)NCCCNc1ncnc2c1ncn2[C@@H]1O[C@H](COP(=O)(O)OP(=O)(O)OP(=O)(O)O)[C@@H](O)[C@H]1O
> 25%	0%		0%	28%	0%	58%											O=C(CI)NCCCCCCC(=O)NCCCNc1ncnc2c1ncn2[C@@H]1O[C@H](COP(=O)(O)OP(=O)(O)OP(=O)(O)O)[C@@H](O)[C@H]1O
															300 µM	75%	CN(CCCCN(C)c1ncnc2c1ncn2[C@@H]1O[C@H](COP(=O)(O)OP(=O)(O)OP(=O)(O)O)[C@@H](O)[C@H]1O)C(=O)CCCCCNC(=O)OCc1ccccc1

From ChEMBL document CHEMBL1122206, “Use of adenine nucleotide derivatives to assess the potential of exo-active-site-directed reagents as species- or isozyme-specific enzyme inactivators. 5. Interactions of adenosine 5'-triphosphate derivatives with rat pyruvate kinases, Escherichia coli thymidine kinase, and yeast and rat …” (1982)
